Source: ChEMBL document CHEMBL2424622, “Development of amino-pyrimidine inhibitors of c-Jun N-terminal kinase (JNK): kinase profiling guided optimization of a 1,2,3-benzotriazole lead” (Bioorg Med Chem Lett, 2013)

Tests used:
[1] = tested on: Epidermal growth factor receptor (Homo sapiens), P00533 [L858R]; assay: Competitive binding affinity to EGFR L858R mutant (unknown origin) at 10 uM in presence of ATP relative to control
Outline: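 In vitro ATP-site competition binding assay, part of profiling against a diverse panel of 128 kinases. Each compound was tested at a single concentration of 10 µM. Kinome selectivity was summarized as S15 selectivity scores.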

[2] = molecular target: T1, Serine/threonine-protein kinase DCLK3 (Homo sapiens) (UniProt Q9C098); assay: Competitive binding affinity to DCAMKL3 (unknown origin) at 10 uM in presence of ATP relative to control
T1 sequence (whole entry): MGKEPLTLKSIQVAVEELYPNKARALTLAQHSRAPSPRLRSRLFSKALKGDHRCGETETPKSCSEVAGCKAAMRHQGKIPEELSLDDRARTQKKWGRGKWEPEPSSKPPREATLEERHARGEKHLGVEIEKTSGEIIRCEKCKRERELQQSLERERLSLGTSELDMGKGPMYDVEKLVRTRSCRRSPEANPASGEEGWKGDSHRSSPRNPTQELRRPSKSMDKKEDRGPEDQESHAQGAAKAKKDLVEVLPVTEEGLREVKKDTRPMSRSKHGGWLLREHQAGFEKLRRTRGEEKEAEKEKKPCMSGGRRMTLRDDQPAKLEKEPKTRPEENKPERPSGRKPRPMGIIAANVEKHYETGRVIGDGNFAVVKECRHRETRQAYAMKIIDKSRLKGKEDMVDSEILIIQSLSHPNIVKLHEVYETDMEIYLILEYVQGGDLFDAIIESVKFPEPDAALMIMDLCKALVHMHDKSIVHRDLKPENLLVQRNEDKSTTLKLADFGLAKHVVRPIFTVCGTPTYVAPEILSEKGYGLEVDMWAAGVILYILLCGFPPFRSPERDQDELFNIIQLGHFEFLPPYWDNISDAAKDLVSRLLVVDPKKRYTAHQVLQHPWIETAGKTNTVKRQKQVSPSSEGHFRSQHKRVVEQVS

[3] = tested on: Tyrosine-protein kinase ABL1 (Homo sapiens), P00519 [Y253F]; assay: Competitive binding affinity to ABL1 Y253F mutant (unknown origin) at 10 uM in presence of ATP relative to control
[4] = molecular target: T2, Tyrosine-protein kinase Tec (Homo sapiens) (UniProt P42680); assay: Competitive binding affinity to TEC (unknown origin) at 10 uM in presence of ATP relative to control
T2 sequence (whole entry): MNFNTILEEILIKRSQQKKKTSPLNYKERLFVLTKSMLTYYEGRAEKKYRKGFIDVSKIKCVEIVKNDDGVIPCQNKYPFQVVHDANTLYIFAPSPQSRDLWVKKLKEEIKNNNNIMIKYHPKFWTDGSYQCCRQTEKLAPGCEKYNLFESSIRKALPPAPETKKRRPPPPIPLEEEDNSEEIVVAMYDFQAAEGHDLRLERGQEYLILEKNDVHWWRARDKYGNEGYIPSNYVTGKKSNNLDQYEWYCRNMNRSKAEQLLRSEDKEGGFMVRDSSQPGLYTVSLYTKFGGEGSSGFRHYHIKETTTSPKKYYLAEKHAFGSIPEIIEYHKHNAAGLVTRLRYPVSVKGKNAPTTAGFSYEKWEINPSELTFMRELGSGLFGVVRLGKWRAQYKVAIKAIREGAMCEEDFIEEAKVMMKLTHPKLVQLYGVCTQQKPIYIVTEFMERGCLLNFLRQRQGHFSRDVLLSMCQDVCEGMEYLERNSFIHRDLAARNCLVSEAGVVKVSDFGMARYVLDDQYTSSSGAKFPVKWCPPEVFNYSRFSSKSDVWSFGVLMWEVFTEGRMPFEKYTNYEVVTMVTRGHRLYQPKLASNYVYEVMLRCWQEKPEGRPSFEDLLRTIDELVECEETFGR

[5] = molecular target: T3, Serine/threonine-protein kinase 3 (Homo sapiens) (UniProt Q13188); assay: Competitive binding affinity to STK3 (unknown origin) at 10 uM in presence of ATP relative to control
T3 sequence (whole entry): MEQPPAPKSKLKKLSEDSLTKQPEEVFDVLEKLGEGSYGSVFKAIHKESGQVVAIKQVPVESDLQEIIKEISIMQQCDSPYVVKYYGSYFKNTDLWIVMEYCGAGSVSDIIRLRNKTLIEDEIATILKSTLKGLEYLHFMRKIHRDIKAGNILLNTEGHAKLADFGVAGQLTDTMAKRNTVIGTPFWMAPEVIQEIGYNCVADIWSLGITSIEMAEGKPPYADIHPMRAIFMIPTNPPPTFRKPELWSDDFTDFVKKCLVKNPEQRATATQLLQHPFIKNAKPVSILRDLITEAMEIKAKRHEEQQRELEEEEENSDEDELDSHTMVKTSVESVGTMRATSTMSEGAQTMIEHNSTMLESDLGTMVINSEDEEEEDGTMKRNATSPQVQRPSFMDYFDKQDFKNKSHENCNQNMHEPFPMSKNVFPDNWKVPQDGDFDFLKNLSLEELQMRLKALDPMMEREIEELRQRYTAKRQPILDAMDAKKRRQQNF

Epidermal growth factor receptor (Homo sapiens), P00533 [L858R], sequence (P00533 whole entry L858R): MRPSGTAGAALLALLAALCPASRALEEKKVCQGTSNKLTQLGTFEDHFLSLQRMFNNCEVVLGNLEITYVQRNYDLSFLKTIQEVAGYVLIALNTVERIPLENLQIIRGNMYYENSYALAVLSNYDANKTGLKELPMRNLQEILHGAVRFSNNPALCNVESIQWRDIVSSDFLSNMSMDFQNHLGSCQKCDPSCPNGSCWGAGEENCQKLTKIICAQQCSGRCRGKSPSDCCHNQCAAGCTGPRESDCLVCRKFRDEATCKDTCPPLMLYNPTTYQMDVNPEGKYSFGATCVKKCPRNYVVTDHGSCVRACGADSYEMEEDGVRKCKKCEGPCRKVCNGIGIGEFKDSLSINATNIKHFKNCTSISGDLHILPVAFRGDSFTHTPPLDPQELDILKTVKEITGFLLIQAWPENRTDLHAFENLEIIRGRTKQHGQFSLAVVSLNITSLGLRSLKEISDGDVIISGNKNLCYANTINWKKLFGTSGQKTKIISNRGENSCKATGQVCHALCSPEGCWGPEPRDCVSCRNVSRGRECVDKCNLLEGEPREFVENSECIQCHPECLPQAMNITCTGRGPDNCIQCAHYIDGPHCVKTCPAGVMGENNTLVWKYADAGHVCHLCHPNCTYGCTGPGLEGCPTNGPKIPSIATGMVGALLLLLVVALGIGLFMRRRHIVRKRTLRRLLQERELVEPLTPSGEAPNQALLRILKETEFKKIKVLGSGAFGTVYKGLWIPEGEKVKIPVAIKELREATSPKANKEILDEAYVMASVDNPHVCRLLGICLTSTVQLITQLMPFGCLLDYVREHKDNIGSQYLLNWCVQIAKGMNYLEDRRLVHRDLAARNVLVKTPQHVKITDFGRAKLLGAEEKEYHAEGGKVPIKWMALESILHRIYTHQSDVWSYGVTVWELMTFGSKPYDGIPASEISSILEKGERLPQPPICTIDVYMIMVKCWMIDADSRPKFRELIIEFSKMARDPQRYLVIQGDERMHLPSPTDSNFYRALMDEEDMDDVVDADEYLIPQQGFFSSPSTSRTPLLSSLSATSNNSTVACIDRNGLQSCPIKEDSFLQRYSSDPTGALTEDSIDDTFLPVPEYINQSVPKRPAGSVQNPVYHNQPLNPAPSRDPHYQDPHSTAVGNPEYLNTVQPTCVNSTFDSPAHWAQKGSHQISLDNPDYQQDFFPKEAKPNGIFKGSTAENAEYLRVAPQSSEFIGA

Row | Compound | inhibition [1] [%] | inhibition [2] [%] | inhibition [3] [%] | inhibition [4] [%] | inhibition [5] [%]
1 | N[C@H]1CC[C@H](Nc2nccc(-n3nnc4ccccc43)n2)CC1 |  |  |  |  | 96
2 | O[C@H]1CC[C@H](Nc2nccc(-c3n[nH]c4ccccc34)n2)CC1 | < 50 |  | < 50 |  | 94
3 | CS(=O)(=O)CCCOc1cccc2c1ccn2-c1ccnc(N[C@H]2CC[C@H](C(=O)N3CCC(O)CC3)CC2)n1 |  | > 85 |  |  | 
4 | O=C([C@H]1CC[C@H](Nc2nccc(-n3nnc4ccccc43)n2)CC1)N1CCOCC1 |  |  |  |  | 86

Second part, the compound after the results:

Row | inhibition [1] [%] | inhibition [2] [%] | inhibition [3] [%] | inhibition [4] [%] | inhibition [5] [%] | Compound
5 | < 50 | 73 | < 50 | < 50 |  | O[C@H]1CC[C@H](Nc2nccc(-n3ncc4ccccc43)n2)CC1
6 | < 50 | 84 | < 50 | < 50 |  | O[C@H]1CC[C@H](Nc2nccc(-n3ccc4ccccc43)n2)CC1
7 | < 50 | 92 | 66 | < 50 |  | O[C@H]1CC[C@H](Nc2nccc(-n3nnc4ccccc43)n2)CC1
